Tests used:
hβ4 nAChR subtypes = type: binding, human; conditions: read-out: Affinity for hβ4 nAChR subtypes; range over α4β4, α3β4, α2β4
hα2β2 nAChR = hα2β2 nAChR (Homo sapiens, UniProt P17787+Q15822); experiment: biochemical; type: binding
nAChR α2β4 = nAChR α2β4 (Homo sapiens, UniProt P30926+Q15822); experiment: biochemical; type: binding
α4β2* nAChRs [1] = experiment: Mouse brain [18F]Nifene PET/CT; type: in vivo; conditions: mouse PET
Outline: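 BALB/c mice (25–30 g) were induced with 4% isoflurane and kept on 2% during the scan. A bolus of about 9.25 MBq radiotracer was followed by dynamic acquisition for up to 120 min, then CT for attenuation correction. Images were coregistered to an MRI mouse template. Time-activity curves came from atlas-guided VOIs without partial volume correction. Logan noninvasive DVR, with BPND = DVR−1.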

[2] = Tolerability of [18F]Nifene in human PET subjects; type: in vivo; conditions: 185 MBq, <0.10 μg per injection
Outline: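 Healthy volunteers aged 21–69 (4 male, 4 female) studied under an FDA investigational new drug application. Each received a bolus of about 185 MBq radiotracer in sterile saline. Vital signs and laboratory results were assessed for adverse or clinically detectable pharmacologic effects.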

α4β2* nAChRs [3] = experiment: Rat brain [18F]Nifene PET/CT; type: in vivo; conditions: rat PET
Outline: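 Sprague-Dawley rats (250–400 g) were induced with 4% isoflurane and kept on 2.5% during the scan. A bolus of about 24 MBq radiotracer was followed by dynamic acquisition for up to 120 min, then CT for attenuation correction. Images were normalized to stereotaxic space via an MRI rat template. Time-activity curves came from atlas-guided VOIs without partial volume correction. Logan noninvasive DVR, with BPND = DVR−1.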

α4β2* nAChRs [4] = experiment: [18F]Nifene PET across species; type: in vivo; conditions: all species (mice, rats, monkeys, and humans)
α4β2* nAChRs [5] = experiment: Human brain [18F]Nifene PET, distribution volume ratio; type: in vivo; conditions: for DVR ATR / DVR CB / DVR Frontal cortex / DVR LG / DVR OG / DVR Pit / DVR Red Nucleus / DVR SLF / DVR SN/VTA / DVR Thalamus: corpus callosum reference
Outline: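 Eight healthy volunteers (4 male, 4 female), 21–69 years. Bolus of about 185 MBq radiotracer, then 90 min dynamic 3-D acquisition on an HR+ scanner. Frames were […], reconstructed by filtered back projection with a 4 mm Gaussian filter. FreeSurfer regions came from coregistered 3 T MRI. Parametric DVR images were made by MRTM2 with corpus callosum as reference.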

α4β2* nAChRs [6] = experiment: Rhesus monkey brain [18F]Nifene PET; type: in vivo, rhesus monkey (Macaca mulatta)
Outline: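 Rhesus monkeys (8–10 kg) had ketamine/xylazine IM, or ketamine/atropine IM plus 1–2% isoflurane. A bolus of about 48–111 MBq radiotracer was followed by at least 120 min acquisition on an HR+ or microPET scanner. Data were binned into 23 frames and reconstructed by filtered back projection. Circular ROIs on cerebellum, thalamus, lateral geniculate and cortex gave time-activity curves and BPND.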

[7] = after intravenous administration; ref Kant et al., 2011; cited from earlier work
[8] = partial agonist; ref Niaura, Jones, & Kirkpatrick, 2006; cited from earlier work
[9] = human PET, females Avg±SD (4 subjects)
[10] = human PET, males Avg±SD (4 subjects)
[11] = human PET, males Avg±SD (4 subjects), listed as 18F-Nifene

Sequence of nAChR α2β4 (Q15822 27-529): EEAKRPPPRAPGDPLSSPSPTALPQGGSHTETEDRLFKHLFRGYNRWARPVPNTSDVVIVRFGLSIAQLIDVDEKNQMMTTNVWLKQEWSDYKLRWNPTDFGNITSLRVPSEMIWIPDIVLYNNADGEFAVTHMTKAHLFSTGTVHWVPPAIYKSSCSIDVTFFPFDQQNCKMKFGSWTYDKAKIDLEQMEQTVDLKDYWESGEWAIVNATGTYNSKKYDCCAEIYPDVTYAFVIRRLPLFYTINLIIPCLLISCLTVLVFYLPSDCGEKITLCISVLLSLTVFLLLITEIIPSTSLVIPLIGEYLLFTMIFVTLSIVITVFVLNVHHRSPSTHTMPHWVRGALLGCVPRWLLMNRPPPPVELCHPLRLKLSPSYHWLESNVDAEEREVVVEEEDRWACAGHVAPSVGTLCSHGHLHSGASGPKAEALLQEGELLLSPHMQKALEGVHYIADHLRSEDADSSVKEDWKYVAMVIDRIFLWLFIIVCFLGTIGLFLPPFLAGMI
Sequence of nAChR α2β4 (P30926 22-498): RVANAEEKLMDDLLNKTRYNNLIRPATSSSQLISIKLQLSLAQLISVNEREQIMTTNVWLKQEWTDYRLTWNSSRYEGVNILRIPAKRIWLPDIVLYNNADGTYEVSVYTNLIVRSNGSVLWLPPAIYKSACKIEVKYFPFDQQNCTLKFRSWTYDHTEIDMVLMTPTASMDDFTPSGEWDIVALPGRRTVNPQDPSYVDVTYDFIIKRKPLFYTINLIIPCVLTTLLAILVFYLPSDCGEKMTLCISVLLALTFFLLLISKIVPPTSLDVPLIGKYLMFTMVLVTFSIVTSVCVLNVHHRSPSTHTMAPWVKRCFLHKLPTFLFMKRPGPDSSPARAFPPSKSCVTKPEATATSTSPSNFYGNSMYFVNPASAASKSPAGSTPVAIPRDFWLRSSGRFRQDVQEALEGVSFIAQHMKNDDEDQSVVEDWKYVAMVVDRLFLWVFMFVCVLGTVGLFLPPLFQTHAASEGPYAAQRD
Sequence of hα2β2 nAChR (Q15822 27-529): as the sequence (Q15822 27-529) above
Sequence of hα2β2 nAChR (P17787 26-502): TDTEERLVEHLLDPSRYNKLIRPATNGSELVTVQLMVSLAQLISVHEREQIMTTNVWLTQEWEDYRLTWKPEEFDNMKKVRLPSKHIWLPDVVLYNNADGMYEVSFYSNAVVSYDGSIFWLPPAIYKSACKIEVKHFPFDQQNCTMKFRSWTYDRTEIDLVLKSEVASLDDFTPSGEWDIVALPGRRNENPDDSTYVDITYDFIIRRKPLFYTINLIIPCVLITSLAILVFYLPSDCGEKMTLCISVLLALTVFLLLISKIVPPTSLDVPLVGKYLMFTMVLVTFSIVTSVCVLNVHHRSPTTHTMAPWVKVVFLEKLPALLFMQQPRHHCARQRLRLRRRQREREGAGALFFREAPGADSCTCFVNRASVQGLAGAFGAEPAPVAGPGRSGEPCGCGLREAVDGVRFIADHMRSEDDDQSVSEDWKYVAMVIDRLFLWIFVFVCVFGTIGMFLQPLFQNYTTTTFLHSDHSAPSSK

Compound: CN1CCC[C@H]1c1cccnc1 [Nicotine, reference compound]
- Ki (hβ4 nAChR subtypes): 27 to 219 nM
- Ki (hα2β2 nAChR): 3.64 nM
- Ki (nAChR α2β4): 82.7 nM

Compound: [18F]c1ncccc1OC[C@@H]1C=CCN1 [[^18F]Nifene, 2-[18F]fluoro-3-[2-((S)-3-pyrrolinyl)methoxy]pyridine]
- Ratio of thalamus to cerebellum (α4β2* nAChRs [1]): 2
- Tolerability in human subjects [2]: well tolerated in all the human subjects with no adverse side effects
- Tolerability in human subjects ([2]; listed as [^18F] Nifene): well tolerated with no adverse effects
- Ratio of thalamus to cerebellum (α4β2* nAChRs [3]): 3.1
- Thalamus reference region ratio (α4β2* nAChRs [4]): > 2
- Binding in habenula (α4β2* nAChRs [5]; human PET): low levels
- Ratio of thalamus to corpus callosum (α4β2* nAChRs [5]; human PET): 2.6
- DVR, anterior thalamic radiation (white matter) (α4β2* nAChRs [5]; human PET, all subjects): ~ 1.6
- DVR, red nucleus (α4β2* nAChRs [5]; human PET, all subjects): 1.6–1.7
- DVR, superior longitudinal fasciculus (α4β2* nAChRs [5]; human PET, all subjects): ~ 1.5
- DVR ATR (α4β2* nAChRs [5]; [9]): 1.67
- DVR CB (α4β2* nAChRs [5]; [9]): 1.54 ± 0.25
- DVR Frontal cortex (α4β2* nAChRs [5]; [9]): 1.38 ± 0.15
- DVR LG (α4β2* nAChRs [5]; [9]): 2.46 ± 0.07
- DVR OG (α4β2* nAChRs [5]; [9]): 1.41
- DVR Pit (α4β2* nAChRs [5]; [9]): 1.57
- DVR Red Nucleus (α4β2* nAChRs [5]; [9]): 1.73
- DVR SLF (α4β2* nAChRs [5]; [9]): 1.55
- DVR SN/VTA (α4β2* nAChRs [5]; [9]): 1.75 ± 0.09
- DVR Thalamus (α4β2* nAChRs [5]; [9]): 2.58 ± 0.11
- DVR ATR (α4β2* nAChRs [5]; [10]): 1.58
- DVR CB (α4β2* nAChRs [5]; [10]): 1.42 ± 0.18
- DVR Frontal cortex (α4β2* nAChRs [5]; [10]): 1.31 ± 0.11
- DVR LG (α4β2* nAChRs [5]; [10]): 2.17 ± 0.08
- DVR OG (α4β2* nAChRs [5]; [10]): 1.31
- DVR Pit (α4β2* nAChRs [5]; [10]): 1.45
- DVR Red Nucleus (α4β2* nAChRs [5]; [10]): 1.56
- DVR SLF (α4β2* nAChRs [5]; [10]): 1.38
- DVR SN/VTA (α4β2* nAChRs [5]; [10]): 1.60 ± 0.08
- DVR Thalamus (α4β2* nAChRs [5]; [10]): 2.24 ± 0.10
- DVR ATR (α4β2* nAChRs [5]; [11]): 1.58 ± 0.13
- DVR OG (α4β2* nAChRs [5]; [11]): 1.31 ± 0.12
- DVR Pit (α4β2* nAChRs [5]; [11]): 1.45 ± 0.22
- DVR Red Nucleus (α4β2* nAChRs [5]; [11]): 1.56 ± 0.13
- DVR SLF (α4β2* nAChRs [5]; [11]): 1.38 ± 0.15
- DVR ATR (α4β2* nAChRs [5]; human one PET): 1.68
- DVR CB (α4β2* nAChRs [5]; human one PET): 1.40
- DVR Frontal cortex (α4β2* nAChRs [5]; human one PET): 1.29
- DVR LG (α4β2* nAChRs [5]; human one PET): 2.17
- DVR OG (α4β2* nAChRs [5]; human one PET): 1.41
- DVR Pit (α4β2* nAChRs [5]; human one PET): 1.62
- DVR Red Nucleus (α4β2* nAChRs [5]; human one PET): 1.64
- DVR SLF (α4β2* nAChRs [5]; human one PET): 1.55
- DVR SN/VTA (α4β2* nAChRs [5]; human one PET): 1.53
- DVR Thalamus (α4β2* nAChRs [5]; human one PET): 2.25
- DVR ATR (α4β2* nAChRs [5]; human seven PET): 1.45
- DVR CB (α4β2* nAChRs [5]; human seven PET): 1.50
- DVR Frontal cortex (α4β2* nAChRs [5]; human seven PET): 1.34
- DVR LG (α4β2* nAChRs [5]; human seven PET): 2.17
- DVR OG (α4β2* nAChRs [5]; human seven PET): 1.33
- DVR Pit (α4β2* nAChRs [5]; human seven PET): 1.63
- DVR Red Nucleus (α4β2* nAChRs [5]; human seven PET): 1.37
- DVR SLF (α4β2* nAChRs [5]; human seven PET): 1.18
- DVR SN/VTA (α4β2* nAChRs [5]; human seven PET): 1.68
- DVR Thalamus (α4β2* nAChRs [5]; human seven PET): 2.13
- DVR ATR (α4β2* nAChRs [5]; human three PET): 1.47
- DVR CB (α4β2* nAChRs [5]; human three PET): 1.18
- DVR Frontal cortex (α4β2* nAChRs [5]; human three PET): 1.17
- DVR LG (α4β2* nAChRs [5]; human three PET): 2.08
- DVR OG (α4β2* nAChRs [5]; human three PET): 1.14
- DVR Pit (α4β2* nAChRs [5]; human three PET): 1.17
- DVR Red Nucleus (α4β2* nAChRs [5]; human three PET): 1.56
- DVR SLF (α4β2* nAChRs [5]; human three PET): 1.36
- DVR SN/VTA (α4β2* nAChRs [5]; human three PET): 1.55
- DVR Thalamus (α4β2* nAChRs [5]; human three PET): 2.22
- DVR ATR (α4β2* nAChRs [5]; human two PET): 1.69
- DVR CB (α4β2* nAChRs [5]; human two PET): 1.61
- DVR Frontal cortex (α4β2* nAChRs [5]; human two PET): 1.44
- DVR LG (α4β2* nAChRs [5]; human two PET): 2.26
- DVR OG (α4β2* nAChRs [5]; human two PET): 1.35
- DVR Pit (α4β2* nAChRs [5]; human two PET): 1.36
- DVR Red Nucleus (α4β2* nAChRs [5]; human two PET): 1.67
- DVR SLF (α4β2* nAChRs [5]; human two PET): 1.43
- DVR SN/VTA (α4β2* nAChRs [5]; human two PET): 1.66
- DVR Thalamus (α4β2* nAChRs [5]; human two PET): 2.37
- Ratio of thalamus to cerebellum (α4β2* nAChRs [6]): 3.2
- Radioactive components in rat brain [7]: the only radioactive component

Compound: c1cnc2cc3c(cc2n1)[C@@H]1CNC[C@H]3C1 [varen-cline]
- in vivo efficacy compared to nicotine [8]: 30–60%

— publication PMC5788574 (The Journal of comparative neurology, 2017)
